Measurements collected from several papers.
Protocols differ between the studies behind these lines.
DPP4: Dipeptidyl peptidase 4 (DPP4, Homo sapiens, UniProt P27487)
CDK1: Cyclin-dependent kinase 1 (CDK1, Homo sapiens, UniProt P06493)

For `Cn1c(=O)cc(N2CCC(N)CC2)n(Cc2nc3ccc(Br)cc3c(=O)n2-c2cccc(F)c2)c1=O`, the inhibition was 46.8% (DPP4; enzyme activity; inhibitor; 20 µM).
For `COc1cc(-c2cncc3c2CN(C)Cc2cc(N4CCNCC4)ccc2-3)cc(OC)c1OC`, the remaining activity was 103% (Ephrin type-A receptor 2 (EPHA2, Homo sapiens, UniProt P29317); enzyme activity; inhibitor; 1 µM).
`CN(C)c1ncnc2c1ncn2[C@@H]1O[C@H](CCl)[C@@H](NC(=O)[C@@H](CSC(c2ccccc2)c2ccccc2)NC(=O)OC(C)(C)C)[C@H]1O` has an inhibition of 0% (Aminopeptidase N (ANPEP, Homo sapiens, UniProt P15144); enzyme activity; inhibitor; fluorescence; 10 µM).
The inhibition of `O=C1NC(=NCc2cccs2)S/C1=C\c1ccc2ncccc2c1` is reported as 100% (CDK1; enzyme activity; inhibitor; ADP detection; 100 µM).
`Cc1cc([C@@H](C)Nc2ccccc2C(=O)O)c2nc(N3CCC(F)(F)CC3)c(C#N)c(=O)n2c1` gave a remaining binding of 100% (Mitogen-activated protein kinase 3 (MAPK3, Homo sapiens, UniProt P27361); binding; competition with immobilised ligand; 1 µM).
`Cn1c(=O)cc(N2CCC(N)CC2)n(Cc2nc3ccccc3c(=O)n2-c2ccc(F)c(Cl)c2)c1=O` gave an inhibition of 32.5% (DPP4; enzyme activity; inhibitor; 20 µM).
The remaining binding of `C=CC(=O)N1CCC(COCC(=O)N2CCN(c3nc(-c4cnc(N)nc4C(F)F)nc(N4CCOC[C@@H]4C)n3)CC2)CC1` is reported as 99% (Calcium/calmodulin-dependent protein kinase kinase 2 (CAMKK2, Homo sapiens, UniProt Q96RR4); binding; competition with immobilised ligand; 1 µM).
For `Cn1c(=O)cc(N2CCC(N)CC2)n(Cc2nc3ccc(Br)cc3c(=O)n2-c2ccc(F)cc2)c1=O`, the inhibition was 27.3% (DPP4; enzyme activity; inhibitor; 20 µM).
`Cc1cc2cc(Oc3ccnc(Nc4cccc(CS(=O)(=O)NCCN(C)C)c4)n3)ccc2[nH]1` has an inhibition of 100% (CDK1; enzyme activity; inhibitor; ADP detection; 100 µM).
`CNc1ncc2c(/C=C/C(=O)N3CCC(OC)CC3)nn(Cc3cccc(C(F)(F)F)c3)c2n1` gave a remaining activity of 101% (RAC-alpha serine/threonine-protein kinase (AKT1, Homo sapiens, UniProt P31749); enzyme activity; inhibitor; radiometric; 1 µM).
`O=C(Cn1cc(C=CC(=O)c2ccc(F)cc2)nn1)Nc1nc(-c2ccccc2)cs1` gave an inhibition of 82.4% (Stromelysin-2 (Homo sapiens, UniProt P09238); enzyme activity; inhibitor; 0.5 µM).
`CCO[C@@H](Cc1ccc(OCCc2ccc(OS(C)(=O)=O)cc2)cc1)C(=O)O` gave an inhibition of 65.9% (CDK1; enzyme activity; inhibitor; ADP detection; 10 µM).
